Compound activity from PubChem.
hERG rescue: compounds protecting human hERG from proarrhythmic drug block. Q12809. CHO-hERG, FluxOR thallium flux, dofetilide IC70 present. AID 1511. activation (rescue from dofetilide block), less the hit threshold, % at 10 µM. 310,000 compounds, 0.51% hits;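 active = activation above the mean of controls blocked by dofetilide plus 5 SD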;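 also: thallium influx through hERG after potassium depolarization seen as dye fluorescence rise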
Target sequence (Q12809 whole entry, looked up): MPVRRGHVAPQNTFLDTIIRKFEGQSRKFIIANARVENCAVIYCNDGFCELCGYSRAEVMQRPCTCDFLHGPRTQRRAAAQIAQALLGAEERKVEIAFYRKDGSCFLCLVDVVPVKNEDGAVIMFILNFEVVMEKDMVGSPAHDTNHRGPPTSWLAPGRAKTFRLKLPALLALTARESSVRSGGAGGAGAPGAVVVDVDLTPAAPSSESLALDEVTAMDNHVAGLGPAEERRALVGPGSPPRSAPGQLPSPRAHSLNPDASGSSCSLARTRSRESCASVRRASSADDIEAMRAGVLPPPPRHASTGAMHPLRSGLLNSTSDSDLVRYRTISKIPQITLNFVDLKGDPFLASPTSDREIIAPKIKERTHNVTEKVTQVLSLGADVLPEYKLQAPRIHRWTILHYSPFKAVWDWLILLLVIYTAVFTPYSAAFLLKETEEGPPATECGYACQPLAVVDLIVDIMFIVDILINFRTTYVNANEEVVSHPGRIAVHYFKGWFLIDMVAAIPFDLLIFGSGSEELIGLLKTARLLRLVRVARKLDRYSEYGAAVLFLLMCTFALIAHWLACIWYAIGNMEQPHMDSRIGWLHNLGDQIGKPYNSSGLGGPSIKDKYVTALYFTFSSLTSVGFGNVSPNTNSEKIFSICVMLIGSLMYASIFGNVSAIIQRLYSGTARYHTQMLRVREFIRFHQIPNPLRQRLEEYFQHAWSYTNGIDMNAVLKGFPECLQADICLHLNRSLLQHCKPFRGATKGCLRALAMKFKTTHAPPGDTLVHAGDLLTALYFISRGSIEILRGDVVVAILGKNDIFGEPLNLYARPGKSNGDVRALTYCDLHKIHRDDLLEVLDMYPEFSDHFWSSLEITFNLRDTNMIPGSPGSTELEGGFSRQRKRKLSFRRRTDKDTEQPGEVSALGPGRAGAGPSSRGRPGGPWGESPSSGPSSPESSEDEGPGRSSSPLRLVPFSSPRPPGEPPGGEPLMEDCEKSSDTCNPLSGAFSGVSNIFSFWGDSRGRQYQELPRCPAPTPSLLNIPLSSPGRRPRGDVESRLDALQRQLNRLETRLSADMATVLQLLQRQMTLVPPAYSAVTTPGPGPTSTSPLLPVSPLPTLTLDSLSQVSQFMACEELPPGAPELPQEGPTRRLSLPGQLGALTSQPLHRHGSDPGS
KCNQ1 block: inhibitors of human KCNQ1 potassium channel; CHO-K1 KCNQ1, FluxOR thallium flux fluorescence; active compounds read high; B-score at 10 µM; P51787; 310,000 compounds, 1.3% hits;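 active = compounds whose thallium flux B-score, printed positive for inhibition, exceeds three library SD while starting fluorescence stays within three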;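 also: channel opened by potassium depolarization with thallium stimulus after 20 min compound exposure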
Kir21 block: inhibitors of mouse Kir2.1 inward-rectifier potassium channel. P35561. HEK293-Kir2.1, FluxOR thallium flux fluorescence; active compounds read low. B-score at 10 µM. 310,000 compounds, 0.85% hits. AID 1672;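 active = fluorescence ratio B-score at or below minus 3 SD of library scores, with starting-brightness B-score within 2 SD, cut at about -4.2 in these data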;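 also: channel flux triggered by added potassium and thallium sulfate stimulus; B-score of peak minus minimum fluorescence over baseline after thallium stimulus; more negative B-score means stronger Kir2.1 block with less thallium influx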
KCNK9 inh: inhibitors of human KCNK9 two-pore domain potassium channel. AID 488922. Q9NPC2. 310,000 compounds, 1.2% hits. HEK293 KCNK9, FluxOR thallium flux fluorescence; active compounds read low. B-score at 10 µM;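 active = ratio B-score over 3 SD below the library mean, with starting fluorescence within 5 SD of its mean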;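 also: negative B-score means less thallium flux so channel inhibition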
KCNK3 inh: human KCNK3 channel inhibition, primary screen; O14649; CHO-KCNK3 thallium flux, FluxOR fluorescence; active compounds read low; B-score at 10 µM; 340,000 compounds, 0.84% hits;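 active = B-score under library mean minus 4 SD, starting fluorescence ratio at most library mean plus 5 SD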;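 also: more negative B-score means stronger inhibition of thallium flux through KCNK3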
KCNQ1 act: human KCNQ1 channel potentiation or activation; P51787; CHO-K1 KCNQ1, thallium flux FluxOR fluorescence; active compounds read high; B-score at 10 µM; 310,000 compounds, 0.35% hits;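 active = fluorescence ratio B-score, a plate-corrected score, at least three library SD, with initial intensity B-score within 5 SD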
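System: CHO-K1 cells stably expressing KCNQ1 / Medium: assay buffer for compound exposure, DMSO matched across wells / Reagent: thallium- and potassium-containing depolarizing buffer / Compound: one concentration, matched DMSO / Incubation: 20 min compound pretreatment at room temperature / Measured by: kinetic FluxOR fluorescence, 10 s baseline plus 110 s post-stimulus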
A number is an active result; i = inactive; nt = not tested or not shown. Most compounds without a hit are left out; they make up all but 3.7% or so of the library.

SMILES	hERG rescue	KCNQ1 block	Kir21 block	KCNK9 inh	KCNK3 inh	KCNQ1 act
CC(=O)N1N=C(c2ccccc2OC(=O)/C=C/c2ccccc2)CC1c1ccccc1 (stereo not drawn)	i	i	i	i	i	i
COc1ccc(C(CNC(=O)Cc2ccccc2F)N2CCCCC2)cc1 (stereo not drawn)	6.3	i	i	i	i	i
N#CC1=C(SCc2ccccc2)NC(=O)CC1c1ccccc1 (stereo not drawn)	i	i	-11	i	i	i
COc1ccccc1CNC(=O)CN1C(=O)NC(c2ccccc2)(c2ccc(C)c(C)c2)C1=O (stereo not drawn)	nt	nt	nt	nt	i	nt
Cc1ccc(CSCCNC(=O)CCSc2ccccc2)cc1	i	i	i	i	i	i
COc1cccc(N2CC(O)Cn3c2nc2c3c(=O)[nH]c(=O)n2C)c1 (stereo not drawn)	i	i	i	i	i	i
N#CC1(NC(=O)COc2ccc(S(=O)(=O)N3CCCC3)cc2[N+](=O)[O-])CCCCC1	i	i	i	i	i	i
OC(CNCC(c1ccco1)N1CCCCC1)c1ccccc1 (stereo not drawn)	5.9	i	i	i	i	i
OC1(c2ccc(F)cc2)CCN(Cc2ccccc2)C1 (stereo not drawn)	i	i	-4.45	i	i	i
N#C/C(=C\c1ccc(N2CCOCC2)o1)C(=O)NC1CCCCC1	i	9	i	i	i	i
COC(=O)c1sc(NC(=O)c2oc3ccccc3c2C)nc1C	i	i	i	i	i	i
CNC(=O)NCC12CC3CC(CC(C3)C1)C2	5.1	i	i	i	i	i
O=C1c2ccccc2C(=O)N1Cc1nc2ccccc2c(=O)n1CCCn1ccnc1	9.8	i	i	i	i	i
Cc1cc(OCc2cc(C(=O)N(C)Cc3ccccn3)no2)cc(C)c1Cl	i	i	i	i	i	i
COc1cc(C=C(c2nc3ccccc3s2)c2nc3ccccc3s2)ccc1O	i	6	i	i	i	i
COc1ccc(Br)cc1CNC(C)c1ccccc1 (stereo not drawn)	i	i	-4.42	i	i	i
CCOC(=O)c1c(-c2ccc(C)o2)csc1NC(=O)COC(=O)c1cccs1	i	i	i	-6.7	i	i
COc1ccccc1N1CC(C(=O)Nc2ccccc2N2CCCC2)CC1=O (stereo not drawn)	i	i	i	i	i	i
N#C/C(=C\c1ccc(N2CCOCC2)o1)C(=O)NCC1CCCO1 (stereo not drawn)	i	9	i	i	i	i
COc1ccccc1NC(=O)COC(=O)CCc1ccc(S(=O)(=O)N2CCOCC2)cc1	nt	nt	nt	nt	i	nt
COc1ccc(C(CCNCc2ccc(F)cc2)c2ccc(F)cc2)cc1 (stereo not drawn)	i	i	-5	i	i	i
O=C(c1cc(=O)[nH]c2ccccc12)N(Cc1nnc(-c2ccccc2Cl)o1)C1CC1	i	i	i	i	i	i
COc1cc(/C=C/c2ccc3cccc(O)c3n2)cc(OC)c1OC	i	i	i	i	i	i
O=C(c1ccccc1)c1ccccc1N/C=C/c1nnnn1-c1ccccc1	i	i	i	i	i	i
COc1ccc(CC(=O)OCC(=O)NC2CCCC(C)C2C)cc1OC (stereo not drawn)	nt	nt	nt	nt	i	nt
SMILES	hERG rescue	KCNQ1 block	Kir21 block	KCNK9 inh	KCNK3 inh	KCNQ1 act
CC(=O)N1N=C(c2cccc([N+](=O)[O-])c2)OC1c1ccc(Br)cc1 (stereo not drawn)	i	i	i	-6.97	i	i
COc1ccc(/C=N\NC(=O)c2ccccc2F)cc1COc1ccc(F)cc1	i	i	i	i	i	i
c1ccc(C2=Nc3c(ccc4ccccc34)C(c3ccncc3)=NN2)cc1	i	i	i	-7.7	i	i
O=C(CN(c1cccc(Br)c1)S(=O)(=O)c1ccccc1)N/N=C/c1cc([N+](=O)[O-])ccc1O	i	16	i	i	i	i
Cc1nc(N2CCCCC2C)c2c(C)c(C(=O)Nc3cccc(C(F)(F)F)c3)sc2n1 (stereo not drawn)	i	7	i	i	i	i
O=C(Nc1cccc(F)c1)Nc1ccnn1C1CCN(C(=O)c2cscn2)CC1	i	i	i	i	i	i
COc1ccccc1C(=O)NNC(=O)C(=O)Nc1ccc(C)c(Cl)c1	61	i	i	i	i	94
CCC(C)Sc1cccc(-c2nc3ccc(C)cn3c2NCc2ccccc2)c1 (stereo not drawn)	i	7	i	i	i	i
O=C(NNC(=S)NCCc1ccccc1)c1ccc(Br)s1	i	8	i	i	i	i
CC1CN(C(=O)COC(=O)/C=C/c2cccc([N+](=O)[O-])c2)CC(C)O1 (stereo not drawn)	nt	nt	nt	nt	i	nt
CCOC(=O)c1cc(C#N)c(N2CCCC2)nc1-c1ccccc1	i	i	i	i	i	i
COc1ccc(OCc2cc(C(=O)NCc3cccc(C)n3)no2)c(Cl)c1	i	i	i	i	i	i
Fc1cccc2sc(Nc3nc4c(F)cccc4s3)nc12	13	i	i	i	i	i
COC(=O)c1cc(S(=O)(=O)Nc2cccc(C)c2C)cn1C	i	i	i	i	i	i
CCCCC1CCC(C(=O)N(CC(C)C)c2c(N)n(Cc3ccccc3)c(=O)[nH]c2=O)CC1 (stereo not drawn)	i	i	i	i	nt	i
O=C(NC(=S)NC1CCCc2ccccc21)c1ccc(F)cc1 (stereo not drawn)	i	i	i	i	i	9
O=C(c1ccc2ccccc2c1)C1CCCN(C(=O)c2cccnc2)C1 (stereo not drawn)	i	i	i	i	i	i
COc1cccc(C(=O)N2CCN(Cc3ccccn3)CC2)c1	i	i	i	i	i	i
O=C(NCCc1c[nH]c2ccccc12)Nc1ccccc1	i	i	i	-6.9	i	i
O=C(O)C(Cc1ccccc1)N1C(=O)c2ccccc2C1=O (stereo not drawn)	i	i	i	i	i	i
CSc1nc2cc(Oc3cccc(Cl)c3Cl)c(Cl)cc2[nH]1	i	14	i	i	-11	i
COc1cccc(CCNC(=O)C2CCC(=O)N(C3CC3)C2)c1OC (stereo not drawn)	i	i	i	i	i	i
CN(C)c1ccc(/C=C/C(O)=C2/C(=O)N(C)C3(C)CC2c2ccccc2O3)cc1 (stereo not drawn)	i	7	i	i	nt	i
CCOC(=O)c1cc(CC)sc1NC(=O)Cc1ccsc1	i	i	i	i	-9	i
CCc1cc(/C(Cc2csc(C)n2)=N/O)c(O)cc1O	i	i	-4.4	i	i	i
SMILES	hERG rescue	KCNQ1 block	Kir21 block	KCNK9 inh	KCNK3 inh	KCNQ1 act
CCC1COCCS(=O)(=O)N1Cc1ccc(C)cc1 (stereo not drawn)	i	i	i	i	i	i
O=C(CSc1nnnn1-c1cccc2c1CCCC2)N1CCCCC1	i	i	-4.3	i	i	i
COc1ccc(C(OCC(O)CNCCc2ccccc2)c2ccc(OC)cc2)cc1 (stereo not drawn)	i	i	-6.7	i	i	i
COC(=O)C1CCCN1C(=O)COc1ccc(Cl)cc1Br (stereo not drawn)	5.1	i	i	i	i	8
Cc1ccc(C2C=C(c3ccccc3)Nc3ncnn32)cc1 (stereo not drawn)	i	i	i	i	i	i
O=C(CSc1ccccc1)NCC(c1ccco1)N1CCCCC1 (stereo not drawn)	nt	nt	nt	nt	i	nt
S=c1nc(C2CCCCC2)n(-c2ccccc2)[nH]1	11	i	i	i	i	40
Cc1ccc(-c2cn(-c3ccccc3)c3[n+]2CCCS3)cc1	i	i	i	i	i	i
